Laboratory results: ChEMBL document CHEMBL3596173, “Structural Requirements for CNS Active Opioid Glycopeptides” (J Med Chem, 2015)
Starred links: 1 amine or outer side, 2 acyl side, 3 side chain; linkers in the order of their positions; H or OH if unused. Positions of bridges follow the written chain, without caps; N, C: chain ends. Non-standard residues stand in square brackets, D forms with d. Residues, ends and D or L forms follow the SMILES beside them. *: point of attachment. X1 = OC[C@H]1O[C@@H](O[C@H]2[C@H](O)[C@@H](O)[C@H](*)O[C@@H]2CO)[C@H](O)[C@@H](O)[C@@H]1O; βGlc = OC[C@H]1O[C@@H](*)[C@H](O)[C@@H](O)[C@@H]1O; dPen = CC(C)(S)[C@@H](N)C(=O)O; CH2CH2 = C(C[*:2])[*:1]; Aib = CC(C)(N)C(=O)O; Ava = NCCCCC(=O)O; GABA = NCCCC(=O)O

Experiments:
[1] = target: T1, Delta-type opioid receptor (Homo sapiens, UniProt P41143); assay: Binding affinity to delta opioid receptor (unknown origin)
T1 sequence (P41143 whole entry): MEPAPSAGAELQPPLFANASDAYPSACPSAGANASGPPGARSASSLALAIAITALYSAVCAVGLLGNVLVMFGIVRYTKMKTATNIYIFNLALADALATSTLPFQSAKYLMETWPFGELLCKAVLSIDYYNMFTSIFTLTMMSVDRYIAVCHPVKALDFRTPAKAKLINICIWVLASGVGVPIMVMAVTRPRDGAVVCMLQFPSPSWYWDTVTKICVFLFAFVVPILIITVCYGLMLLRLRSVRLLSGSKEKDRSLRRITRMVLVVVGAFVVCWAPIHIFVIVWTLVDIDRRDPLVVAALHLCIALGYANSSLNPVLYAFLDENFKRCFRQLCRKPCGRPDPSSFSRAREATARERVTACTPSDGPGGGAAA
Outline: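 Membranes from CHO cells stably expressing the human δ-opioid receptor. Incubated 3 h at 25 °C with 0.2 nM [3H]naltrindole in 50 mM Tris-HCl, pH 7.5. Nonspecific binding with 100 μM naloxone. Glass-fibre filtration, cold-buffer washes, scintillation counting. IC50 from log-probit least-squares fit, converted to Ki.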

[2] = target: T2, Kappa-type opioid receptor (Homo sapiens, UniProt P41145); assay: Binding affinity to kappa opioid receptor (unknown origin)
T2 sequence (P41145 whole entry): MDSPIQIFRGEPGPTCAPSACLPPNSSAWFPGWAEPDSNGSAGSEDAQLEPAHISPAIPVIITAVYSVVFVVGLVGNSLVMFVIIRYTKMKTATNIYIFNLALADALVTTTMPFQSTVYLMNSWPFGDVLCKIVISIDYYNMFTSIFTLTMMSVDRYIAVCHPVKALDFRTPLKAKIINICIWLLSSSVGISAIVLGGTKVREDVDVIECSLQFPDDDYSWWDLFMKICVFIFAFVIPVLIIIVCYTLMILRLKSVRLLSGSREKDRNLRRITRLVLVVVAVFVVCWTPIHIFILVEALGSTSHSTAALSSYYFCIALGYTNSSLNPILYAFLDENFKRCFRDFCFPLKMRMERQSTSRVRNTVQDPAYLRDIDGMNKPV
Outline: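 CHO cell membranes stably expressing the human κ-opioid receptor. Incubated with 1 nM [3H]U69,593 for 60 min at 25 °C in 50 mM Tris-HCl, pH 7.5. Naloxone 10 μM defined nonspecific binding. Filters presoaked at least 30 min in 0.1% polyethylenimine, then washed and counted. Ki calculated from IC50 (log-probit fit).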

[3] = target: T1, Delta-type opioid receptor; assay: Displacement of [3H]-naltrindole from human delta opioid receptor expressed in CHO cells after 3 hrs by scintillation counting analysis; type: cell-based
Outline: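 Binding used CHO-cell membranes bearing human δ receptor and 0.2 nM (final) [3H]naltrindole, incubated 3 h at 25 °C in 50 mM Tris-HCl pH 7.5. Nonspecific binding was defined with 100 μM naloxone. Samples were glass-fiber filtered, washed with cold buffer and scintillation counted. IC50 came from a log-probit least-squares fit and was converted to Ki as IC50/(1+S).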

[4] = target: Mu-type opioid receptor (Homo sapiens, UniProt P35372); assay: Displacement of [3H]-DAMGO from human mu opioid receptor expressed in CHO cells after 60 mins by scintillation counting analysis; type: cell-based
Sequence of Mu-type opioid receptor (P35372 whole entry): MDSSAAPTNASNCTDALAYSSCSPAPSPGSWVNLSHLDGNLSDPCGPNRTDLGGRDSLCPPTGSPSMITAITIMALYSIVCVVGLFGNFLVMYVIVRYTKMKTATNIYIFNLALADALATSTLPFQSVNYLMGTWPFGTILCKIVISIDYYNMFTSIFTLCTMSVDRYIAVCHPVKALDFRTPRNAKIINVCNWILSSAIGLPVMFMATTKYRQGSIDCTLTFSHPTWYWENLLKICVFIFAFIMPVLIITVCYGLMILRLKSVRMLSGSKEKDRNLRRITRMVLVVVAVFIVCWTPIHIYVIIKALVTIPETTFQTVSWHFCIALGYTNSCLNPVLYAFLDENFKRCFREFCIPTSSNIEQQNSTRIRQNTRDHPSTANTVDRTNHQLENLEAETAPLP
Outline: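 Membranes from CHO cells stably expressing human μ receptor were incubated with 0.25 nM (final) [3H]DAMGO in 50 mM Tris-HCl pH 7.5 for 60 min at 25 °C. Bound radioligand was separated by glass-fiber filtration with cold buffer washes and counted by scintillation. IC50 came from a least-squares log-probit fit, and Ki from IC50/(1+S).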

[5] = target: T2, Kappa-type opioid receptor; assay: Displacement of [3H]-U69593 from human kappa opioid receptor expressed in CHO cells after 60 mins by scintillation counting analysis; type: cell-based
Outline: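 Human κ receptor stably expressed in CHO cells was used as a membrane prep. It was incubated with 1 nM (final) [3H]U69,593 for 60 min at 25 °C in 50 mM Tris-HCl pH 7.5, with 10 μM naloxone defining nonspecific binding. Samples were filtered through glass-fiber filters presoaked ≥30 min in 0.1% polyethylenimine, washed cold and scintillation counted. Ki was derived from a log-probit IC50 via IC50/(1+S).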

[6] = tested on: Mus musculus; assay: Antinociceptive activity in icv dosed ICR mouse by 55 degC warm water tail-flick test; type: functional
[7] = tested on: Mus musculus; assay: Antinociceptive activity in iv dosed ICR mouse by 55 degC warm water tail-flick test; type: functional
[8] = tested on: Mus musculus; assay: Antinociceptive activity in icv dosed CD-1 mouse by 55 degC warm water tail-flick test; type: functional
Outline: (§1)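 Male CD-1 mice (27−30 g), 8−10 per group. Compound in distilled water, given icv under light ether anaesthesia, 2 mm caudal and 2 mm lateral from bregma. 55 °C warm-water tail-flick: baseline latency taken first, and mice not responding within 5 s excluded. Retested at various times after dosing. %Antinociception = 100(test − control latency)/(10 − control latency). A50 doses derived.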

[9] = tested on: Mus musculus; assay: Antinociceptive activity in iv dosed CD-1 mouse by 55 degC warm water tail-flick test; type: functional
Outline: (§2)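 Male CD-1 mice (27−30 g), 8−10 per group. Compound in 0.9% saline, injected into the tail vein at 0.1 mL/10 g after the vein was dilated in 40 °C water. Tail immersion in 55 °C water, with baseline latency first and 5 s non-responders excluded. Tested at intervals post-dose. %Antinociception = 100(test − control latency)/(10 − control latency). A50 values obtained.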

[10] = tested on: Mus musculus; assay: Antinociceptive activity in icv dosed CD-1 mouse assessed as time required to show maximum activity by 55 degC warm water tail-flick test; type: functional; outline: as §1
[11] = tested on: Mus musculus; assay: Antinociceptive activity in iv dosed CD-1 mouse assessed as time required to show maximum activity by 55 degC warm water tail-flick test; type: functional; outline: as §2
[12] = target: T1, Delta-type opioid receptor; assay: Displacement of [3H]-naltrindole from human delta opioid receptor expressed in CHO cells at 10 uM after 3 hrs by scintillation counting analysis relative to control; type: cell-based
[13] = target: T2, Kappa-type opioid receptor; assay: Displacement of [3H]-U69593 from human kappa opioid receptor expressed in CHO cells at 10 uM after 60 mins by scintillation counting analysis […]; type: cell-based
[14] = tested on: Mus musculus; assay: Antinociceptive activity in icv dosed CD-1 mouse assessed as time duration of activity by 55 degC warm water tail-flick test; type: functional; outline: as §1
[15] = tested on: Mus musculus; assay: Antinociceptive activity in iv dosed CD-1 mouse assessed as time duration of activity by 55 degC warm water tail-flick test; type: functional; outline: as §2

| SMILES | Ki [3] [nM] | Ki [4] [nM] | Ki [5] [nM] | A50 [8] [nmol] | A50 [9] [µmol/kg] | Time [10] [min] | Time [11] [min] | also measured |
| --- | --- | --- | --- | --- | --- | --- | --- | --- |
| CC1(C)SCCSC[C@@H](NC(=O)[C@@H](N)Cc2ccc(O)cc2)C(=O)N[C@@H](Cc2ccccc2)C(=O)N[C@H]1C(N)=O (H-Y[dC]F[dPen]-NH2; linker 2-4 via CH2CH2) | – | – | – | – | – | – | – | Ki [1]: 24.8 nM; Ki [2]: 2000 nM |
| CC(C)C[C@H](NC(=O)[C@H](Cc1ccccc1)NC(=O)CNC(=O)[C@@H](NC(=O)[C@@H](N)Cc1ccc(O)cc1)[C@@H](C)O)C(=O)N[C@@H](CO[C@@H]1O[C@H](CO)[C@@H](O[C@@H]2O[C@H](CO)[C@@H](O)[C@H](O)[C@H]2O)[C@H](O)[C@H]1O)C(N)=O (H-YTGFLS(X1)-NH2) | 9.2 | 5 | 42 | – | – | – | – | A50 [6]: 0.018 nmol; A50 [7]: 4.07 µmol/kg |
| CC(C)C[C@H](NC(=O)[C@H](CO[C@@H]1O[C@H](CO)[C@@H](O)[C@H](O)[C@H]1O)NC(=O)[C@H](CCCCN)NC(=O)[C@H](CC(C)C)NC(=O)[C@H](C)NC(=O)[C@H](CCCCN)NC(=O)[C@H](CCC(=O)O)NC(=O)C(C)(C)NC(=O)[C@H](CC(C)C)NC(=O)[C@H](CC(N)=O)NC(=O)CCCCNC(=O)[C@H](CC(C)C)NC(=O)[C@H](Cc1ccccc1)NC(=O)CNC(=O)[C@@H](NC(=O)[C@@H](N)Cc1ccc(O)cc1)[C@@H](C)O)C(N)=O (H-YTGFL[Ava]NL[Aib]EKALKS(βGlc)L-NH2) | 3.8 | 1.4 | 12 | 0.371 | 0.36 | 10 | 30 | – |
| CC(C)C[C@H](NC(=O)[C@H](CO[C@@H]1O[C@H](CO)[C@@H](O)[C@H](O)[C@H]1O)NC(=O)[C@H](CCCCN)NC(=O)[C@H](CC(C)C)NC(=O)[C@H](C)NC(=O)[C@H](CC(N)=O)NC(=O)[C@H](CC(N)=O)NC(=O)C(C)(C)NC(=O)[C@H](CC(C)C)NC(=O)[C@H](CC(N)=O)NC(=O)CNC(=O)CNC(=O)[C@H](Cc1ccccc1)N(C)C(=O)CNC(=O)[C@@H](C)NC(=O)[C@@H](N)Cc1ccc(O)cc1)C(N)=O | – | 120 | – | – | – | – | – | Activity [12]: 0%; Activity [13]: 16% |
| CC(C)C[C@H](NC(=O)[C@H](CO[C@@H]1O[C@H](CO)[C@@H](O)[C@H](O)[C@H]1O)NC(=O)[C@H](CCCCN)NC(=O)[C@H](CC(C)C)NC(=O)[C@H](C)NC(=O)[C@H](CCCCN)NC(=O)[C@H](CCC(=O)O)NC(=O)C(C)(C)NC(=O)[C@H](CC(C)C)NC(=O)[C@H](CC(N)=O)NC(=O)CCCNC(=O)[C@H](CC(C)C)NC(=O)[C@H](Cc1ccccc1)NC(=O)CNC(=O)[C@@H](NC(=O)[C@@H](N)Cc1ccc(O)cc1)[C@@H](C)O)C(N)=O (H-YTGFL[GABA]NL[Aib]EKALKS(βGlc)L-NH2) | 4.2 | 4.3 | 11 | 0.046 | 0.31 | 10 | 30 | Time [14]: 90 min |
| CC(C)C[C@H](NC(=O)[C@H](CO[C@@H]1O[C@H](CO)[C@@H](O)[C@H](O)[C@H]1O)NC(=O)[C@H](CCCCN)NC(=O)[C@H](CC(C)C)NC(=O)[C@H](C)NC(=O)[C@H](CC(N)=O)NC(=O)[C@H](CCC(=O)O)NC(=O)C(C)(C)NC(=O)[C@H](CC(C)C)NC(=O)[C@H](CC(N)=O)NC(=O)CNC(=O)CNC(=O)[C@H](Cc1ccccc1)N(C)C(=O)CNC(=O)[C@@H](C)NC(=O)[C@@H](N)Cc1ccc(O)cc1)C(N)=O | – | 1200 | – | – | – | – | – | Activity [12]: 0%; Activity [13]: 0% |
| CC(C)C[C@H](NC(=O)[C@H](CO[C@@H]1O[C@H](CO)[C@@H](O)[C@H](O)[C@H]1O)NC(=O)[C@H](CCCCN)NC(=O)[C@H](CC(C)C)NC(=O)[C@H](C)NC(=O)[C@H](CCCCN)NC(=O)[C@H](CCC(=O)O)NC(=O)C(C)(C)NC(=O)[C@H](CC(C)C)NC(=O)[C@H](CC(N)=O)NC(=O)[C@@H]1CCCN1C(=O)[C@H](CC(C)C)NC(=O)[C@H](Cc1ccccc1)NC(=O)CNC(=O)[C@@H](NC(=O)[C@@H](N)Cc1ccc(O)cc1)[C@@H](C)O)C(N)=O | 3.6 | 2.6 | 2.3 | 0.739 | 0.36 | 10 | 30 | – |
| CC(C)C[C@H](NC(=O)[C@H](CO[C@@H]1O[C@H](CO)[C@@H](O[C@@H]2O[C@H](CO)[C@@H](O)[C@H](O)[C@H]2O)[C@H](O)[C@H]1O)NC(=O)[C@H](CCCCN)NC(=O)[C@H](CC(C)C)NC(=O)[C@H](C)NC(=O)[C@H](CCCCN)NC(=O)[C@H](CCC(=O)O)NC(=O)C(C)(C)NC(=O)[C@H](CC(C)C)NC(=O)[C@H](CC(N)=O)NC(=O)CCCNC(=O)[C@H](CC(C)C)NC(=O)[C@H](Cc1ccccc1)NC(=O)CNC(=O)[C@@H](NC(=O)[C@@H](N)Cc1ccc(O)cc1)[C@@H](C)O)C(N)=O (H-YTGFL[GABA]NL[Aib]EKALKS(X1)L-NH2) | 17 | 13 | 52 | 0.165 | 1.13 | – | – | Time [15]: 180 min |
